Variants at the floor of the assay were thinned out.

B1: tRNA (parent)
chain: GUUCCGUUGGCGUAAUGGUAACGCGUCUCCCUCCUAAGGAGAAGACUGCGGGUUCGAGUCCCGUACGGAACG

The data set covers variants of B1. The data set can be described thus: yeast fitness relative to wild type (ratio to wild type); higher = fitter; tRNA-Arg(CCU), competitive growth, 37 C, YPD. The essentials:
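For this measurement, the tRNA-Arg(CCU) gene was varied by chemical synthesis at a 3% per-site mutation rate across 69 sites, and each variant was placed at the native genomic locus in Saccharomyces cerevisiae. The pooled strains went through a 24-hour competition in YPD at 37°C in six parallel replicates, with amplicons from start and end populations read by 100-nucleotide paired-end sequencing. Darwinian fitness relative to wild type followed from the change in each genotype's frequency. Genotypes needed ≥ 100 starting reads, and estimates < 0.5 were set to 0.5.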
As for U7G U26G C33G U59A U64C, the yeast fitness was determined as 0.502. Consider U8A U19C G48C U59A C66U, for which the yeast fitness is 0.671. Under U8A C29G A40G A70G stands ≤ 0.5; under U8A A42C, 0.648; under U8A U26G U35C G63A A70G, ≤ 0.5. Under U8A U28A C31G A65U A69C stands ≤ 0.5; under U8A A40G A42U A45U U59G G68A, ≤ 0.5. For U8A U26G C29A C46U G58A G63A, the yeast fitness is ≤ 0.5. Under U8A A45C stands 0.692; under U8A A45U, 0.818; under U7G U13C A37U, ≤ 0.5. Under U8A A36G G67C stands ≤ 0.5; under U7G U32C C34G A43U, ≤ 0.5.

For U8C A14G C49U C61U, the yeast fitness was ≤ 0.5. Under U8A C30G C61A stands ≤ 0.5; under U8A U19C C31A U35G A43G U47C G52U G67A, ≤ 0.5; under U7G U26C C31A G38C, 0.561. Under U8A G10C C34U C61U U64G stands ≤ 0.5; under U8A U16A C27G C31A U59C C61U, ≤ 0.5.

Regarding U8A G17A U32A A43G, the yeast fitness is ≤ 0.5.

With U8A C11A, the yeast fitness was 0.674. Under U8A C31U U59A stands ≤ 0.5; under U8A G9A C24U U53C C60G, ≤ 0.5. In the case of U8A C22U A36U C49G A69C, the yeast fitness was determined as 0.631. Under U8A C11U C46U G68A stands ≤ 0.5; under U8A C29G A65G C66G, 0.57; under U8C A14C, 0.66. Take U8C A14G: the yeast fitness was 0.934. Under U8A A40U A43U A65C stands ≤ 0.5; under U8A G12A C33U A37G C62A, ≤ 0.5. Under U8A G23C G56A stands 0.539; under U8A C30G C46A G63A G67A, ≤ 0.5; under U8A A36C C62A, ≤ 0.5. Under U8A A15C G18C stands 0.575; under U8A G18C C27U C46A G50A C62U, ≤ 0.5. U8A G23A A36G: the yeast fitness is ≤ 0.5. Under U8A A20U G56A G67A stands ≤ 0.5. Under U8C A14G C24G C31U C55A stands ≤ 0.5; under U8A A14U, 0.534. Under U8A C29A G39A stands ≤ 0.5; under U7G U32C A40G, 0.559; under U8A A15G C27A U47G G68U, ≤ 0.5. In the case of U8A C29G U32C, the yeast fitness is ≤ 0.5. For U8A G41C C62U A65U, the yeast fitness is ≤ 0.5. For the variant U8A G12A A21G C62U, the yeast fitness came out at 0.697. Under U8A C33U A36U A70G stands ≤ 0.5; under U7G U59C, 0.871.

As for U8A C11G A65G, the yeast fitness is 0.857. Under U8A A36U C55G U59C A69C stands 0.794; under U8A C34U A43U U59C, 0.619. Turning to U8A U16G C31U C34A A37U G41C, the yeast fitness was 0.525. Under U7G U16C C30A stands ≤ 0.5; under U8A G56A G67C, ≤ 0.5; under U8A G9A A21C, ≤ 0.5. Under U8A U28A C33A A36U stands 0.541. Under U8A U19G C22U stands ≤ 0.5. For U8A G18A G52A U59A G67C, the yeast fitness was ≤ 0.5.

Regarding U8A U16A C27G U59C C61U, the yeast fitness was ≤ 0.5. Under U8A A20C A42U stands ≤ 0.5; under U8A U35G, ≤ 0.5. Consider U8A U32A G52A G56C, for which the yeast fitness is ≤ 0.5. Consider U8A A14G A20U G63C C66G, for which the yeast fitness was ≤ 0.5. Under U8A U13A A14C U16A stands ≤ 0.5; under U8A C11A C24U A40U, ≤ 0.5. Regarding U8A U32C G44C C62U, the yeast fitness was ≤ 0.5. Under U8A A14G C24G G56A stands ≤ 0.5.

For U8A A36G G38C G52C A57U A69U A70G, the yeast fitness is ≤ 0.5. As to U8A C11U G25C G39C C55U, the yeast fitness is ≤ 0.5. Under U8A C11G G56A stands 0.583; under U8A A43U, 0.763; under U8A C11U A21C A69C, ≤ 0.5. For the variant U8A G18C C66U, the yeast fitness was ≤ 0.5. As for U8A A15C A21U, the yeast fitness is ≤ 0.5. Under U8A A40U stands 0.707. Under U8A G39C stands 0.555. Under U8A U16A G23A C34U G39A G58C stands 0.559. U8A C34U C61A: the yeast fitness was ≤ 0.5. As to U7G U59C A69U, the yeast fitness is 0.717. As to U8A C11U G25A C33A A40U A69U, the yeast fitness is ≤ 0.5.

U8A U64G: the yeast fitness amounted to 0.554.

Take U8A C24A U28A G58A: the yeast fitness was found to be 0.584.

Regarding U8A A20C U35A G38C A69C, the yeast fitness was determined as 0.535. On to U8A C29U G51C G67A, for which the yeast fitness was 0.536. Consider U8A U28C C61A G67C, for which the yeast fitness was ≤ 0.5. Under U8A C31G A65U stands ≤ 0.5; under U8A G12A A45C, ≤ 0.5.

Take U7G U13C A36U G50C U54C: the yeast fitness was ≤ 0.5.

Consider U8A C22G G25A C27A C33U A57C G68C, for which the yeast fitness is ≤ 0.5. For the variant U8A C27G A42U, the yeast fitness was ≤ 0.5.

As to U8A G25A C33G A42G G50A, the yeast fitness was ≤ 0.5. Under U8A C24A C30U G48C stands ≤ 0.5; under U8A U32G A37G U54G G56A, ≤ 0.5.

Take U8A C24A G52C: the yeast fitness was ≤ 0.5. Turning to U8C A14G A70U, the yeast fitness is 0.59.

U8A U47G G56A: the yeast fitness is ≤ 0.5. Under U8A G18C U19C A20C A36G U64A G67C stands ≤ 0.5; under U8A C27U A40G C49U C55G, 0.554; under U8A G44A C60U G67C, 0.576.

Regarding U8A A40G C49G U54A C55A, the yeast fitness is ≤ 0.5. Consider U8A U28C C33A, for which the yeast fitness was ≤ 0.5.

Consider U8C A14C A43G, for which the yeast fitness is ≤ 0.5. For U8A U26A C29A A65C, the yeast fitness was 0.761.

For the variant U8A A40G U64C, the yeast fitness came out at 0.623. As to U8A A14G C24G A45C U64A, the yeast fitness was ≤ 0.5. Under U8A C29U C62U A70U stands ≤ 0.5. Regarding U8A A37C A43U G63A, the yeast fitness stood at 0.561. Under U8A U47C stands 0.723; under U8A U47A, 0.619. Under U8A C29U G51C C55U stands 0.526. Take U8A C61U: the yeast fitness amounted to 0.718. Under U8A C46A U54C stands 0.666; under U8A C22G G25A C27A C33U C49G A65C, 0.608. Under U8C A14C G50A A57C stands ≤ 0.5. On to U8A G18A C30A U32A U35G G67A, for which the yeast fitness turned out to be 0.527. Under U8A G58C stands 0.764.

For U8A A45G A65U, the yeast fitness was ≤ 0.5. Under U8A A14C C31A G41C C49A G56A stands 0.668. Under U8A G18C C27U G51C C55A C62U A65U G68A A69U stands ≤ 0.5.

On to U8A A14U G17A C27U, for which the yeast fitness is ≤ 0.5.

With U8A U64A A65C G68A, the yeast fitness is ≤ 0.5.

With U8A C46A, the yeast fitness came out at 0.657. Under U8A U26C G39C A43G stands ≤ 0.5. Under U8A C24U stands 0.834. Turning to U8A A14U C22U, the yeast fitness stood at 0.592.

On to U8A U35A A36G A57C, for which the yeast fitness is ≤ 0.5.

As for U8A A15C G18C C49U C62U, the yeast fitness is ≤ 0.5. Under U8A G63A stands 0.597; under U8A G44C C66U, ≤ 0.5; under U8A G12A A20C, ≤ 0.5. Under U8A G18A C27U C31A stands ≤ 0.5. Turning to U8A G18A C30G A40C U47C, the yeast fitness is ≤ 0.5. Under U8A C24U U28C A40C stands ≤ 0.5; under U8A A36G A40C U47A, ≤ 0.5.

In the case of U8C A14C C31U, the yeast fitness was ≤ 0.5.

With U8A G39C A43G, the yeast fitness was 0.605. As to U8A G56A, the yeast fitness was 0.701. In the case of U8A C29U C30G, the yeast fitness is ≤ 0.5. Under U8A G23C G56U A65U stands ≤ 0.5; under U8A C33U A65G, ≤ 0.5; under U8A C33U A65U, 0.502. With U8C A14U A42C G52A G56C, the yeast fitness is ≤ 0.5. Turning to U8A C24A U28C, the yeast fitness was ≤ 0.5. Under U8A C27U A40G C55U A57U stands ≤ 0.5; under U8A G18C, ≤ 0.5; under U8A G38A U54A, ≤ 0.5. Under U8A G18C G25C C60U C61A stands ≤ 0.5; under U8A G12A C62A, 0.53. Under U8A A15U C27G A36G stands 0.569; under U8A G18A G25A C33U G51A G56A C66U, ≤ 0.5. As for U8A G12A A14C G67U, the yeast fitness was 0.65.

Take U8A C61U G63C A65G: the yeast fitness was ≤ 0.5. Under U8A C30U G58C stands ≤ 0.5; under U8A C22G G25A C27A C33U C49G, 0.642; under U8A G10C G12C C34G C61G, ≤ 0.5. U8A G39C A65G: the yeast fitness is ≤ 0.5. Under U8A A14G C24G A45C C62U stands ≤ 0.5; under U8A C22U C49U A69C A70C, 0.545; under U7G U28G, 0.635. Under U8A G67C stands 0.736; under U8A G67U, 0.636; under U8A G18C G25C A45U C49G, ≤ 0.5.

With U8A A14C C31A G41C G63U U64A, the yeast fitness turned out to be 0.776. For U8C A14G G23U A65C, the yeast fitness is ≤ 0.5. Under U8A C29U stands 0.692; under U8A A36U G39A C66U, ≤ 0.5; under U8A G10A G38C, ≤ 0.5. Under U8A A21U C27G C30A stands ≤ 0.5.
